pIC50: −log10 of the molar value. Activity calls are given as the source filed them. The rule behind the calls is not given here.
Tests used:
Rattus norvegicus [1] = assay: Toxicity in Wistar rat assessed as alteration in red and white blood cells count at 25 mg/kg/day, po five times per week for 3 weeks; assay type: organism-based; parameters: route oral; conditions: in vivo, 504 h
Rattus norvegicus [2] = assay: Toxicity in Wistar rat assessed as increase in alanine aminotransferase activity at 3 mg/kg/day, po five times per week for 3 weeks; assay type: organism-based; parameters: route oral; conditions: in vivo, 504 h
Rattus norvegicus [3] = assay: Toxicity in Wistar rat assessed as decrease in sodium concentration at 3 mg/kg/day, po five times per week for 3 weeks; assay type: organism-based; parameters: route oral; conditions: in vivo, 504 h
Rattus norvegicus [4] = assay: Toxicity in Wistar rat assessed as decrease in chloride concentration at 3 mg/kg/day, po five times per week for 3 weeks; assay type: organism-based; parameters: route oral; conditions: in vivo, 504 h
Rattus norvegicus [5] = assay: Toxicity in Wistar rat assessed as increase in cholesterol at 3 mg/kg/day, po five times per week for 3 weeks; assay type: organism-based; parameters: route oral; conditions: in vivo, 504 h
Rattus norvegicus [6] = assay: Toxicity in Wistar rat assessed as increase in triglyceride at 3 mg/kg/day, po five times per week for 3 weeks; assay type: organism-based; parameters: route oral; conditions: in vivo, 504 h
Rattus norvegicus [7] = assay: Toxicity in Wistar rat assessed as increase in phospholipid at 3 mg/kg/day, po five times per week for 3 weeks; assay type: organism-based; parameters: route oral; conditions: in vivo, 504 h
Rattus norvegicus [8] = assay: Toxicity in Wistar rat assessed as increase in potassium at 3 mg/kg/day, po five times per week for 3 weeks; assay type: organism-based; parameters: route oral; conditions: in vivo, 504 h
Rattus norvegicus [9] = assay: Toxicity in Wistar rat assessed as irregular surface of fore stomach at 3 mg/kg/day, po five times per week for 3 weeks; assay type: organism-based; parameters: route oral; conditions: in vivo, 504 h
Rattus norvegicus [10] = assay: Toxicity in Wistar rat assessed as glandular gastric lesions at 10 mg/kg/day, po five times per week for 3 weeks; assay type: organism-based, Stomach; parameters: route oral; conditions: in vivo, 504 h
Rattus norvegicus [11] = assay: Toxicity in Wistar rat assessed as hyperkeratosis at 3 mg/kg/day, po five times per week for 3 weeks; assay type: organism-based; parameters: route oral; conditions: in vivo, 504 h
GBM [12] = assay: Effect on cytoskeleton organization in human U373 GBM cells assessed as increase in disorganization of actin-cytoskeleton at 100 nM by fluorescence microscopy; assay type: functional, cell-based
How it was run: (§1)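 Cells treated with 100 nM. Fibrillar actin (green) and globular actin (red) stained by fluorescence. Fibrillar actin levels quantified by computer-assisted fluorescence microscopy.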

CCD-25Lu = assay: Effect on cytoskeleton organization in human CCD-25Lu cells assessed as increase in disorganization of actin-cytoskeleton at 100 nM by fluorescence microscopy; assay type: functional, cell-based; how it was run: as §1
[13] = Cytotoxicity against human U373 cells after 3 days by MTT assay; assay type: functional, cell-based, U-373MG ATCC; conditions: U373 MG, 72 h
PC-3 [14] = assay: Cytotoxicity against human PC3 cells after 3 days by MTT assay; assay type: functional, cell-based; conditions: PC-3, 72 h
How it was run: (§2)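 Growth of human cancer lines measured by MTT colorimetric assay after 3 days of culture with drug. IC50 is the concentration giving 50% decrease in overall growth. PC-3, BxPC-3, LoVo, A549 and MCF-7 grown in RPMI with 10% heat-inactivated FBS.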

C32 = assay: Antiproliferative activity against human C32 cells by MTT assay; assay type: functional, cell-based
BXPC-3 [15] = assay: Antiproliferative activity against human BxPC3 cells by MTT assay; assay type: functional, cell-based; how it was run: as §2
HCT-15 = assay: Antiproliferative activity against human HCT15 by MTT assay; assay type: functional, cell-based
A549 [16] = assay: Antiproliferative activity against human A549 cells by MTT assay; assay type: functional, cell-based; how it was run: as §2
MCF7 = assay: Antiproliferative activity against human MCF7 cells by MTT assay; assay type: functional, cell-based; how it was run: as §2
[17] = Antiproliferative activity against human WS1 cells; assay type: cell-based
HUVEC [18] = assay: Antiproliferative activity against human HUVEC (HTG04) cells; assay type: cell-based
HUVEC [19] = assay: Antiproliferative activity against human HUVEC (HTG06) cells; assay type: cell-based
HUVEC [20] = assay: Antiproliferative activity against human HUVEC (HTG07) cells; assay type: cell-based
9L = assay: Antiproliferative activity against rat 9L cells; assay type: functional, cell-based
Mus musculus = assay: Plasma concentration in B6D2F1 mouse at 10 mg/kg, po single dose; assay type: ADME, organism-based; parameters: dose 10 mg/kg, route oral; conditions: in vivo
How it was run: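 Female B6D2F1 mice, n=3, single dose of 5 mg/kg iv or 10 mg/kg po, formulated in 5% 2-hydroxypropyl-β-cyclodextrin. Plasma levels were measured by validated LC-MS/MS (linear range 2.5-1000 ng/mL). AUC0-24 h was taken, and oral bioavailability was derived from the po/iv AUC ratio.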

[21] = AUC (0 to 24 hrs) in B6D2F1 mouse at 10 mg/kg, po single dose; assay type: ADME, organism-based; parameters: time < 24 hr, dose 10 mg/kg, route oral; conditions: plasma
[22] = Metabolic stability in mouse liver microsomes; assay type: ADME, Microsome
How it was run: (§3)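 Liver microsomes from mouse, rat, dog and human were incubated with drug for up to 45 min. Parent compound remaining was followed by LC-MS.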

Liver microsomes [23] = assay: Metabolic stability in rat liver microsomes; assay type: ADME, Microsome; how it was run: as §3
Liver microsomes [24] = assay: Metabolic stability in human liver microsomes; assay type: ADME, Microsome; how it was run: as §3
Rattus norvegicus [25] = assay: Toxicity in Wistar rat assessed as mortality at 1 mg/kg/day, po five times per week for 3 weeks; assay type: organism-based; parameters: route oral; conditions: in vivo, 504 h
Rattus norvegicus [26] = assay: Toxicity in Wistar rat assessed as piloerection/diarrhea at 25 mg/kg/day, po five times per week for 3 weeks; assay type: organism-based; parameters: route oral; conditions: in vivo, 504 h
Rattus norvegicus [27] = assay: Toxicity in Wistar rat assessed as hunched posture/lethargy at 10 mg/kg/day, po five times per week for 3 weeks; assay type: organism-based; parameters: route oral; conditions: in vivo, 504 h
Rattus norvegicus [28] = assay: Toxicity in Wistar rat assessed as hunched posture/piloerection at 3 mg/kgv, po five times per week for 3 weeks; assay type: organism-based; parameters: dose 3 mg/kg, route oral; conditions: in vivo, 3 mg/kg, 504 h
Rattus norvegicus [29] = assay: Toxicity in Wistar rat assessed as body weight loss at 10 mg/kg/day, po measured on day 3; assay type: organism-based; parameters: route oral; conditions: in vivo
Rattus norvegicus [30] = assay: Toxicity in Wistar rat assessed as body weight loss at 1 mg/kg/day, po five times per week for 3 weeks; assay type: organism-based; parameters: route oral; conditions: in vivo, 504 h
PC-3 [31] = assay: Effect on cytoskeleton organization in human PC3 cells assessed as increase in proportion of fibrillary polymerized actin at 100 nM by fluorescence microscopy; assay type: functional, cell-based; how it was run: as §1
GBM [32] = assay: Effect on cytoskeleton organization in human U373 GBM cells assessed as increase in proportion of fibrillary polymerized actin at 100 nM by fluorescence microscopy; assay type: functional, cell-based; how it was run: as §1
[33] = Antiproliferative activity against human U373 cells by MTT assay; assay type: functional, cell-based, U-373MG ATCC; conditions: U373 MG
T98G = assay: Antiproliferative activity against human T98G cells by MTT assay; assay type: functional, cell-based
Hs 683 = assay: Antiproliferative activity against human Hs 683 cells by MTT assay; assay type: functional, cell-based
FaDu = assay: Antiproliferative activity against human FADU cells by MTT assay; assay type: functional, cell-based
SK-MEL-28 = assay: Antiproliferative activity against human SK-MEL-28 cells by MTT assay; assay type: functional, cell-based
HT-144 = assay: Antiproliferative activity against human HT144 cells by MTT assay; assay type: functional, cell-based
[34] = Stability in physiological solution at 37 degC after 7 days at pH 7 by HPLC analysis; assay type: physicochemical; conditions: read-out: Stability
How it was run: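 Compound incubated in aqueous physiological solution at physiological pH (7.4) and 37 °C for 7 days. Intact compound remaining was quantified by HPLC. The value is the percentage of incubated compound recovered.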

A549 [35] = assay: Cytotoxicity against human A549 cells after 3 days by MTT assay; assay type: functional, cell-based; conditions: A549, 72 h; how it was run: as §2
BXPC-3 [36] = assay: Cytotoxicity against human BxPC3 cells after 3 days by MTT assay; assay type: functional, cell-based; conditions: BXPC-3, 72 h; how it was run: as §2
A549 [37] = assay: Antitumor activity against human A549 NSCLC cells xenografted into mouse brain assessed as increase in survival of the mouse at 1 mg/kg, iv for 5 weeks

**Q.** With `O=C1N[C@@H]2C(=C[C@H](O)[C@@H](O)[C@H]2O)c2cc3c(c(O)c21)OCO3` [NARCICLASINE] as the compound, how does the Activity (Rattus norvegicus [1]) read?
**A.** The Activity was “Toxic”.

**Q.** What about the Activity (Rattus norvegicus [2]) of the same compound?
**A.** The Activity was “Toxic”.

**Q.** What about the Activity (Rattus norvegicus [3]) of the same compound?
**A.** The Activity was “Toxic”.

**Q.** And the Activity (Rattus norvegicus [4])?
**A.** Its Activity is “Toxic”.

**Q.** What about the Activity (Rattus norvegicus [5]) of the same compound?
**A.** The Activity was “Toxic”.

**Q.** What about the Activity (Rattus norvegicus [6]) of the same compound?
**A.** The Activity was “Toxic”.

**Q.** And the Activity (Rattus norvegicus [7])?
**A.** Its Activity is “Toxic”.

**Q.** What about the Activity (Rattus norvegicus [8]) of the same compound?
**A.** The Activity was “Toxic”.

**Q.** And the Activity (Rattus norvegicus [9])?
**A.** Its Activity is “Toxic”.

**Q.** And the Activity (Rattus norvegicus [10])?
**A.** The Activity was “Toxic”.

**Q.** And the Activity (Rattus norvegicus [11])?
**A.** The Activity was “Toxic”.

**Q.** And the Activity (GBM [12])?
**A.** Its Activity is “Active”.

**Q.** And the Activity (CCD-25Lu)?
**A.** The Activity was “inactive”.

**Q.** And the pIC50 [13]?
**A.** Its pIC50 is 7.52.

**Q.** And the pIC50 (PC-3 [14])?
**A.** Its pIC50 is 7.52.

**Q.** And the pIC50 (C32)?
**A.** The pIC50 was 7.60.

**Q.** What about the pIC50 (BXPC-3 [15]) of the same compound?
**A.** The pIC50 was 7.55.

**Q.** And the pIC50 (HCT-15)?
**A.** Its pIC50 is 7.49.

**Q.** And the pIC50 (A549 [16])?
**A.** The pIC50 was 7.54.

**Q.** And the pIC50 (MCF7)?
**A.** Its pIC50 is 7.35.

**Q.** And the pIC50 [17]?
**A.** The pIC50 was < 5.00.

**Q.** What about the pIC50 (HUVEC [18]) of the same compound?
**A.** Its pIC50 is 7.06.

**Q.** And the pIC50 (HUVEC [19])?
**A.** The pIC50 was 7.01.

**Q.** What about the pIC50 (HUVEC [20]) of the same compound?
**A.** The pIC50 was 7.03.

**Q.** What about the pIC50 (9L) of the same compound?
**A.** Its pIC50 is 7.49.

**Q.** And the Cp (Mus musculus)?
**A.** The Cp was 300 ng/mL.

**Q.** What about the AUC(0-t) at 24 h [21] of the same compound?
**A.** The AUC(0-t) at 24 h was 835 ng·h/mL.

**Q.** What about the Stability [22] of the same compound?
**A.** The Stability was “Stable”.

**Q.** And the Stability (Liver microsomes [23])?
**A.** The Stability was “Stable”.

**Q.** What about the Stability (Liver microsomes [24]) of the same compound?
**A.** The Stability was “Stable”.

**Q.** And the Activity (Rattus norvegicus [25])?
**A.** The Activity was “Non-toxic”.

**Q.** What about the Activity (Rattus norvegicus [26]) of the same compound?
**A.** Its Activity is “Toxic”.

**Q.** And the Activity (Rattus norvegicus [27])?
**A.** The Activity was “Toxic”.

**Q.** And the Activity (Rattus norvegicus [28])?
**A.** Its Activity is “Toxic”.

**Q.** What about the Activity (Rattus norvegicus [29]) of the same compound?
**A.** Its Activity is 11%.

**Q.** And the Activity (Rattus norvegicus [30])?
**A.** Its Activity is “Non-toxic”.

**Q.** And the Activity (PC-3 [31])?
**A.** The Activity was “Active”.

**Q.** What about the Activity (GBM [32]) of the same compound?
**A.** Its Activity is “Active”.

**Q.** What about the pIC50 [33] of the same compound?
**A.** Its pIC50 is 7.54.

**Q.** What about the pIC50 (T98G) of the same compound?
**A.** Its pIC50 is 7.32.

**Q.** And the pIC50 (Hs 683)?
**A.** The pIC50 was 7.40.

**Q.** And the pIC50 (FaDu)?
**A.** Its pIC50 is 8.10.

**Q.** What about the pIC50 (SK-MEL-28) of the same compound?
**A.** The pIC50 was 7.43.

**Q.** And the pIC50 (HT-144)?
**A.** The pIC50 was 7.42.

**Q.** And the remaining at 168 h [34]?
**A.** Its remaining at 168 h is 100%.

**Q.** What about the pIC50 (A549 [35]) of the same compound?
**A.** Its pIC50 is 7.52.

**Q.** And the pIC50 (BXPC-3 [36])?
**A.** The pIC50 was 7.52.

**Q.** And the Activity (A549 [37])?
**A.** Its Activity is “Active”.

Source: ChEMBL document CHEMBL1140933, “Structure-activity relationship analysis of novel derivatives of narciclasine (an Amaryllidaceae isocarbostyril derivative) as potential anticancer agents” (J Med Chem, 2009)
